Measurements of several laboratories.
Lines come from different studies, so protocols differ.
FGFR3: Fibroblast growth factor receptor 3 (FGFR3, Homo sapiens, UniProt P22607)

O=c1[nH]c2ccccc2n1C1CCN(Cc2ccc(-c3[nH]c4cc5ncnc5cc4nc3-c3ccccc3)cc2)CC1
remaining signal (FGFR3; cell-free assay; 0.5 µM): 101%

Cc1nn(C)cc1-c1nc2c(N3CCN(Cc4ccc(Cl)cc4)CC3)c(Cl)cnc2[nH]1
remaining binding (Fibroblast growth factor receptor 3 (FGFR3, Homo sapiens, UniProt P22607, G697C); binding, competition with immobilised ligand; 1 µM): 69%

Nc1ncc(-c2nc(N3CCOCC3)nc(N3CCOCC3)n2)c(C(F)F)n1
remaining binding (FGFR3; cell-free assay, competition with immobilised ligand; 10 µM): 88%

C#Cc1n[nH]c2c(-c3cn(C(C)c4ccccn4)c(=O)[nH]c3=O)cc(F)cc12 (stereo not drawn)
inhibition (FGFR3; enzyme activity, inhibitor; 1 µM): 9.3%

COc1cc(Nc2ncc(F)c(Nc3ccc4c(n3)NC(=O)C(C)(C)O4)n2)cc(OC)c1OC
inhibition (FGFR3; binding, competition with immobilised ligand; 10 µM): 99%

Cn1cncc1[C@@](O)(COc1ccc(C#N)cc1-c1ccc(OC(F)(F)F)cc1)c1ccc(C#N)cc1
remaining binding (FGFR3; cell-free assay, competition with immobilised ligand; 1 µM): 100%

COc1ncccc1-c1cnn2ccc(N3CCN(C(=O)OC(C)C)CC3)nc12
remaining binding (FGFR3; binding, competition with immobilised ligand; 1 µM): 86%

Cn1cc(-c2cc(F)cc(N3CCn4c(cc5c4CCCC5)C3=O)c2CO)cc(Nc2ccc(N3CCN(C4COC4)CC3)cn2)c1=O
inhibition (FGFR3; enzyme activity, inhibitor; 0.1 µM): 19%

CC(C)(C)c1cc(C=C(C#N)C#N)cc(Br)c1O
remaining activity (FGFR3; enzyme activity, inhibitor; 0.5 µM): 92.8%
